From PubChem BioAssay
The list is not random: actives were taken first. Their share in the collection is about 3.7%.
MC4R ag barr = MC4R agonists recruiting beta-arrestin, primary screen, cell-based, luminescence, agonist arm of biased-ligand search | U2OS MC4R beta-arrestin complementation; percent of melanotan II response, DMSO zero | activation, % at 8.9 µM | actives 0.98% (n = 360,000) | AID 540308, 2011;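 active = activation above a per-plate cutoff, the mean activation of sample wells on that plate plus 3 SD, cut at about 8% in these data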
Target sequence (P32245 whole entry, looked up): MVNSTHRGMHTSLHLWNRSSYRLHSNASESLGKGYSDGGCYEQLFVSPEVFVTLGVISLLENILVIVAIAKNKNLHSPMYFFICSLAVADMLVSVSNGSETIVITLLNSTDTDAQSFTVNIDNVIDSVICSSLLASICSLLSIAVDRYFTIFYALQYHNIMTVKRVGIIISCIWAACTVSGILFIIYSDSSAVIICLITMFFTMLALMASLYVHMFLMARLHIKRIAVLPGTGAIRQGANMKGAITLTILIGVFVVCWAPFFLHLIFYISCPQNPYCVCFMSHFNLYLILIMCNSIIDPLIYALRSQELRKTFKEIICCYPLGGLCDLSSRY
EBI2 block = EBI2 receptor antagonists, beta-arrestin recruitment, primary screen, cell-based, luminescence, 7a,25-OHC stimulation, uHTS; inhibition, % at 5 µM; actives 0.81% (n = 360,000); 7a,25-OHC stimulated; G-protein coupled receptor 183 (Homo sapiens), P32249; in the data active = inhibition above about 38%;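 note: enzyme fragment complementation signal reports receptor beta-arrestin coupling in cells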
Exocytosis inh = LAMP-1 surface exposure blockers, TALL-104 cells – cell-based, flow cytometry, MLPCN library, primary screen | AID 651702, 2012 | actives 0.66% (n = 360,000) | inhibition, % at 10 µM | TALL-104 LAMP-1 surface exposure; cells stimulated with thapsigargin and PMA;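 active = inhibition above about 55%, limit read from the data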
MC4R antag cAMP = MC4R antagonists of cAMP signaling, primary screen, cell-based, TR-FRET, antagonist arm of biased-ligand search; MC4R-expressing cells, MTII-stimulated cAMP, LANCE TR-FRET; actives 0.48% (n = 360,000); Melanocortin receptor 4 (Homo sapiens), P32245; inhibition, % at 6.5 µM;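 active = inhibition above its plate's cutoff, the mean of tested wells on that plate plus 3 SD, cut at about 29% in these data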
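Assay system: human MC4R-expressing U2OS cells; reagent: Melanotan II stimulation of cells; dosing: 6.5 µM single dose; timing: compound 30 min, challenge 1 h, detection 1 h; signal: TR-FRET cAMP assay; replicates: one well per compound, no replicates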
Myeloid diff MLP = induction of myeloid progenitor differentiation, primary screen, cell-based, flow cytometry, MLPCN library. AID 624256, 2012. calls only at 10 µM. ER-HoxA9 myeloid progenitors, lysozyme-GFP differentiation. actives 1% (n = 360,000);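 active = normalized GFP-positive differentiation at or above the plate's own cutoff, the solvent-only control mean plus 3 SD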;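 note: cells exposed to compound for four days before flow analysis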
Large screens that a line does not name were inactive; ! = not active in a repeat.

C[C@@H](NC(=O)c1ncn(Cc2ccccc2)c1C(=O)N[C@H](C)c1ccccc1)c1ccccc1	EBI2 block 48
C=CCc1cccc2cc(C(=O)OCC(=O)c3ccccc3)c(=O)oc12	MC4R ag barr 9.5
O=C(NCC1CCCO1)c1cccs1 (stereo not drawn)	Myeloid diff MLP active
O=C(NC1=NCCS1)c1ccc(Cl)c(S(=O)(=O)N2CCCCC2)c1	none
O=C(CSc1c(F)c(F)cc(F)c1F)Nc1ccc(C2SCCS2)cc1	MC4R ag barr 8.5
CN1c2cccc3cccc(c23)N(C)C1c1cccs1	none
COc1ccc(OC)c(S(=O)(=O)N2CCN(Cc3ccccc3)CC2)c1	none
C#CC[N+](C)(C)CC#Cc1ccccc1	Myeloid diff MLP active
Cc1cc(C)cc(NC(=O)COc2coc(CN3CCc4ccccc4C3)cc2=O)c1	none
Brc1ccc2ncnc(NCc3ccco3)c2c1	none
C/C(=N\NC(=O)c1ccc(CSc2cccc3cccnc23)cc1)C1CCCCC1	Myeloid diff MLP active
COc1ccc(-c2c(C)nn3c(N4CCCCCC4)cc(C)nc23)cc1OC	none
COc1cc(NC(=S)N2CCN(C/C=C/c3ccccc3)CC2)cc(OC)c1	Myeloid diff MLP active
O=C(O)CNC(=O)c1ccc(Oc2c(F)c(F)c(Oc3ccc(C(=O)NCC(=O)O)cc3)c(F)c2F)cc1	Myeloid diff MLP active
Cc1cccc(/C=N/NC(=O)c2ccccc2OCc2cccc(Br)c2)n1	Exocytosis inh 74
COCCNC(=O)NC(=O)CSc1nc(C)c(C)c(C)n1	Myeloid diff MLP active
CCN(CC)C1=CC2=CC(=C(C#N)C#N)CCC2CC1 (stereo not drawn)	Myeloid diff MLP active
O=C(CSc1nnc(-c2ccc(Br)cc2)o1)Nc1cccc2ccccc12	MC4R ag barr 9.1
CCOc1ccc(N2CC(C(=O)NCCc3c[nH]c4ccc(C)cc34)CC2=O)cc1 (stereo not drawn)	none
COc1cccc(C(C)(O)c2nc(-c3ccc(N(C)C)cc3)cs2)c1 (stereo not drawn)	none
O=C(CSc1ccc(Cl)cc1)Nc1ccc(C2SCCS2)cc1	MC4R ag barr 9.6
N=c1c(S(=O)(=O)c2ccccc2)cc2c(=O)n3ccccc3nc2n1C1CCCC1	Myeloid diff MLP active
COc1ccc(-c2cc3c(=O)n(CC(=O)NCc4ccc(C)cc4)ncn3n2)cc1	MC4R ag barr 9.1
CN(C)CCCN(C(=O)c1ccc2c(c1)CCCC2)c1nc2ccc(Cl)cc2s1	MC4R ag barr 9.1, Myeloid diff MLP active
CN(N)c1nc(C(F)(F)F)nc2ccccc12	Myeloid diff MLP active
O=C(Nc1c(C(=O)Nc2cccc(F)c2)oc2ccccc12)c1ccc2c(c1)OCO2	none
Cc1cc(/C=C2\SC(=S)N(Cc3ccco3)C2=O)c(C)n1-c1cccnc1	Myeloid diff MLP active
Nc1ncnc2c1ncn2[C@@H]1O[C@H](CNCc2ccc(OCC(=O)Nc3nccs3)cc2)[C@@H](O)[C@H]1O	none
O=C(Nc1cc(Cl)cc2c1-c1ccc(Cl)cc1C2O)C(Cl)Cl (stereo not drawn)	EBI2 block 44
CC(C)(C)NC(=O)NC(=O)Cn1cc(C(F)(F)F)ccc1=O	none
O=C(c1ccc(CSc2nc3ccncc3[nH]2)cc1)N1CCN(c2cccc(Cl)c2)CC1	Myeloid diff MLP active
CSCCC(=O)N1CCN(CC(=O)N2CCCC2)CC1	Myeloid diff MLP inconclusive
CCOc1ccccc1NC(=O)c1cc(SC)ccc1Cl	none
CSc1ccc(C=NNc2ccc(S(=O)(=O)Nc3ccccc3C(=O)O)cc2[N+](=O)[O-])cc1	Myeloid diff MLP active
N#C/C(=C\c1ccc(F)cc1)c1nc(-c2ccco2)cs1	none
CCOC(=O)C1=C(O)c2ccccc2C(=O)/C1=C\c1ccc(CC)cc1	Exocytosis inh 102, Myeloid diff MLP active
CCN(CC)CCNC(=O)c1ccc2c(c1NCCO)C(=O)c1ccccc1C2=O	none (no result: Myeloid diff MLP)
COc1ccccc1C(=O)NC(=S)Nc1ccc(Cc2ccncc2)cc1	MC4R ag barr 13
COc1ccc(N(Cc2cc3cccc(C)c3[nH]c2=O)S(=O)(=O)c2ccc(Cl)cc2)cc1	Myeloid diff MLP inconclusive
COc1ccc(CCNC(=O)COC(=O)CSc2ccc([N+](=O)[O-])cc2)cc1OC	none
CC1=CC(=O)C(C(C)C)=CC1=NC(=O)c1ccc(C)cc1	MC4R antag cAMP 51
CC1(C)C[C@H](O)[C@]2(CO)CC[C@]3(C)C(=CCC4[C@@]5(C)CC[C@H](O)C(C)(C)C5CC[C@]43C)[C@@H]2C1 (stereo partly drawn)	none
CCCCN(C)C1=CC2=CC(=C(C#N)C#N)CCC2CC1 (stereo not drawn)	Myeloid diff MLP active
O=[N+]([O-])c1cccc(-c2nnc(-c3ccccc3F)o2)c1	none
CCOc1ccc(CNC(=O)CCCN2C(=O)C(c3ccccc3)Oc3cccnc32)cc1 (stereo not drawn)	MC4R ag barr 9.1
COc1ccccc1C(=O)Oc1ccccc1C(=O)Nc1ccccc1	none
O=C(Cc1ccsc1)NNC(=O)c1cccc(Cl)c1	none
COc1ccccc1C(C)NC(=O)Cc1ccc(S(=O)(=O)N2CCOCC2)s1 (stereo not drawn)	none
Cc1[nH]ccc(=O)c1Oc1ncc(C(F)(F)F)cc1Cl	none
COc1ccc(CNC(=O)N2CCN(c3cccc(C)c3C)CC2)cc1OC	none
Cc1ccc(CN2CCC(Oc3cccc(C(=O)NCc4cccnc4)c3)CC2)o1	Myeloid diff MLP active
COc1ccc(C2CC(c3ccccc3)=NN2C(=O)COC(=O)c2ccc(S(C)(=O)=O)cc2)cc1 (stereo not drawn)	none
CC(=O)Nc1ccc(/C=C/c2ccc3cccc([N+](=O)[O-])c3n2)cc1	Myeloid diff MLP active
CC(C(=O)Nc1c2c(cc3c1CCC3)CCC2)N1CCCC1 (stereo not drawn)	none
CCC(C)Nc1nc2c(C)cccn2c(=O)c1C=Nc1ccc(OC)cc1 (stereo not drawn)	none
CC1CN(CC(=O)Nc2nc(-c3ccc(Cl)cc3)cs2)CC(C)O1 (stereo not drawn)	Myeloid diff MLP active
COc1ccc(OCC(=O)Nc2c3c(nn2C(C)(C)C)CS(=O)(=O)C3)cc1	Myeloid diff MLP active
Cc1ccc(Cl)cc1N1CCN(S(=O)(=O)c2ccc3[nH]c(=O)c(=O)[nH]c3c2)CC1	none
COCCNC(=O)C1CCCN(C(=O)c2ccc3sccc3c2)CC1 (stereo not drawn)	none
COc1ccccc1NS(=O)(=O)c1cc(C(=O)N2CCCC2)ccc1F	none
CC(=O)NC1(C)CCC2CC1C(C)=NC2(C)C (stereo not drawn)	none (no result: MC4R ag barr, MC4R antag cAMP)
Cc1ccccc1NC(=O)c1c(F)c(F)c(F)c(F)c1F	none (no result: Myeloid diff MLP)
